Data on three molecules can be found in ChEMBL document CHEMBL4699403, “Cyclic boronates as versatile scaffolds for KPC-2 beta-lactamase inhibition” (RSC Med Chem, 2020).

The structures appear in SMILES notation. pIC50, pKi: −log10 of the molar value.

Test [1] in a line: Inhibition of beta lactamase KPC-2 in Klebsiella pneumoniae using nitrocefin as substrate preincubated for 10 mins followed by substrate addition. In a few lines: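 KPC-2 was preincubated with cyclic boronate for 10 min in 10 mM HEPES pH 7.5, 150 mM NaCl at 25 °C. 50 μM nitrocefin was then added and initial hydrolysis rates were read at 486 nm. IC50 was derived from the inhibitor concentration dependence of these rates. Inhibitor stocks were 100 mM in DMSO, diluted in buffer.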

Test [2] is described as follows: Inhibition of beta lactamase KPC-2 in Klebsiella pneumoniae assessed as apparent inhibition constant using nitrocefin as substrate measured without preincubation by Dixon plot analysis. The conditions noted are these: read-out: Ki(app). In a few lines:
(§1)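 Direct competition assays at 25 °C in 10 mM HEPES pH 7.5, 150 mM NaCl. A range of cyclic boronate concentrations was mixed with 50 μM nitrocefin, and the reaction was started by adding 1 nM KPC-2. Nitrocefin hydrolysis was followed at 486 nm (Δε 20 500 M-1 cm-1). Kiapp and k2/K were both taken from these competition data. Inhibitor stocks were 100 mM in DMSO, diluted in buffer.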

The subject of test [3] is Klebsiella pneumoniae. The test can be described thus: Inhibition of beta lactamase KPC-2 in Klebsiella pneumoniae assessed as apparent second order rate constant K2/K using nitrocefin as substrate. In a few lines: as §1
For test [4], the system named is Klebsiella pneumoniae. Briefly: Irreversible inhibition of beta lactamase KPC-2 in Klebsiella pneumoniae assessed as off-rate constant using nitrocefin as substrate preincubated for 30 mins followed by substrate addition. In a few lines:
(§2)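 Jump-dilution off-rate assay. 1 μM KPC-2 was preincubated with 8 μM cyclic boronate for 30 min at room temperature, then serially diluted to a final KPC-2 concentration of 500 pM. 50 μM nitrocefin was added and recovery of hydrolysis was monitored at 486 nm in 10 mM HEPES pH 7.5, 150 mM NaCl. koff and half-life were derived from the recovery.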

Test [5] deals with Klebsiella pneumoniae. The test can be described thus: Inhibition of beta lactamase KPC-2 in Klebsiella pneumoniae assessed as irreversible covalent complex formation by measuring half life using nitrocefin as substrate. Summed up:
as §2

Test [6] relates to Klebsiella pneumoniae. Briefly: Potentiation of cefepime-induced antibacterial activity against Klebsiella pneumoniae Ecl8 transfected with pUBYT vector expressing KPC-2 assessed as cefepime MIC measured after 18 to 24 hrs by CLSI protocol based broth microdilution assay (Rvb >=256 ug/ml). To be noted: time hrs 18-24. Type of test: functional. Summed up:
(§3)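 Broth microdilution in cation-adjusted Mueller–Hinton broth per CLSI, triplicate; K. pneumoniae Ecl8 carrying pUBYT with blaKPC-2 under the ISKpn7 promoter. β-Lactam serially diluted with inhibitor fixed at 4 mg per liter (diluted from 100 mM DMSO stock). Incubated at 37 °C for 18 to 24 hours; growth read as absorbance at 600 nm.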
On the technique in general: In broth dilution the organism is exposed to a series of concentrations in liquid medium.

Test [7] relates to Klebsiella pneumoniae. Briefly: Potentiation of meropenem-induced antibacterial activity against Klebsiella pneumoniae Ecl8 transfected with pUBYT vector expressing KPC-2 assessed as meropenem MIC measured after 18 to 24 hrs by CLSI protocol based broth microdilution assay (reference value: 16 ug/ml). The test is classed as functional. To be noted: time hrs 18-24. In a few lines:
as §3

A word on the pIC50: it is the IC50 on a negative log10 scale, so that one unit is a factor of ten. Low values mean a high IC50, high ones a low IC50. By pKi is commonly meant the negative decadic logarithm of the Ki, by convention in mol/L. As a reminder, the MIC is the lowest concentration found to suppress growth. The molecule `O=C(O)C[C@@H]1CC[C@H](NC(=O)Cc2cccs2)B(O)O1` [VABORBACTAM] gave a pIC50 in test [1] of 7.46. Also, the pKi in test [2] was 5.07. In addition, the K in the test on Klebsiella pneumoniae [3] was 6.7 10^2/M/s; in the test with Klebsiella pneumoniae [4], 0.00016 s⁻¹. In addition, the T1/2 in the test on Klebsiella pneumoniae [5] was determined as 1.2 h. The minimal inhibitory concentration (MIC) in the test with Klebsiella pneumoniae [6] and in the test with Klebsiella pneumoniae [7] was no more than 0.125 µg/mL throughout.

Take `O=C(NC1CCNCC1)[C@@H]1CC[C@@H]2CN1C(=O)N2OS(=O)(=O)O` [RELEBACTAM]: the pKi in test [2] was 5.92. Moreover, the K in the test on Klebsiella pneumoniae [4] was 0.00087 s⁻¹.

`NCCN[C@H]1CC[C@H](CC(=O)N[C@H]2Cc3cccc(C(=O)O)c3OB2O)CC1` gave a pIC50 in test [1] of 7.43. Also, the pKi in test [2] is 5.89. Also, in the test on Klebsiella pneumoniae [3], the K is 1 10^4/M/s. In addition, the minimal inhibitory concentration (MIC) with Klebsiella pneumoniae [6] and in the test on Klebsiella pneumoniae [7] was no more than 0.125 µg/mL throughout.
